hERG protect – hERG (human) protection from proarrhythmic block; Q12809; CHO-hERG, FluxOR thallium flux, dofetilide IC70 present; activation (rescue from dofetilide block), less the hit threshold, % at 10 µM; 310,000 tested, 0.51% active; AID 1511;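 active means activation above the mean of controls blocked by dofetilide plus 5 SD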;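 further: thallium influx through hERG after potassium depolarization seen as dye fluorescence rise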
KCNK3 block – human KCNK3 channel inhibition, primary screen. 340,000 tested, 0.84% active. CHO-KCNK3 thallium flux, FluxOR fluorescence; hits give low values. O14649. AID 602410. B-score at 10 µM;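 active means B-score under library mean minus 4 SD, starting fluorescence ratio at most library mean plus 5 SD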;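 further: more negative B-score means stronger inhibition of thallium flux through KCNK3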
Target sequence (O14649 whole entry, looked up): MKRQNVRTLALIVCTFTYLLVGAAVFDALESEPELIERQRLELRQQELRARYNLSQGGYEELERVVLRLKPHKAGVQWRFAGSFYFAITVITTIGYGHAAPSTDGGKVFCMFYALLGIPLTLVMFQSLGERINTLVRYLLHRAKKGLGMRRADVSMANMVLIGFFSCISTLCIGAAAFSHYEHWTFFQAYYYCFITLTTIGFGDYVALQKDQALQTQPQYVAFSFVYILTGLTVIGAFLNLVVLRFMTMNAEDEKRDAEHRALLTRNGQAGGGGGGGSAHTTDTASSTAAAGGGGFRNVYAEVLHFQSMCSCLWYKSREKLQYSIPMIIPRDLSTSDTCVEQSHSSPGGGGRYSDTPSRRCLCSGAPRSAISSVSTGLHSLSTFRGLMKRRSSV
KCNQ1 block – blocks the human KCNQ1 potassium channel. P51787. CHO-K1 KCNQ1, FluxOR thallium flux fluorescence; hits give high values. B-score at 10 µM. 310,000 tested, 1.3% active;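 active means compounds whose thallium flux B-score, printed positive for inhibition, exceeds three library SD while starting fluorescence stays within three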;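 further: channel opened by potassium depolarization with thallium stimulus after 20 min compound exposure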
KCNQ1 act – potentiates or activates the human KCNQ1 potassium channel; 310,000 tested, 0.35% active; CHO-K1 KCNQ1, thallium flux FluxOR fluorescence; hits give high values; P51787; B-score at 10 µM;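 active means fluorescence ratio B-score, a plate-corrected score, at least three library SD, with initial intensity B-score within 5 SD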
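Schedule – 37 °C overnight plating, 90-min dark dye load, 20-min compound pretreatment · System – stable KCNQ1 CHO-K1 line · Probe or stimulus – thallium- and potassium-containing depolarizing buffer · Measured by – kinetic FluxOR fluorescence, 10 s baseline plus 110 s post-stimulus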
KCNK9 block – blocks the human KCNK9 two-pore domain potassium channel. 310,000 tested, 1.2% active. B-score at 10 µM. AID 488922. HEK293 KCNK9, FluxOR thallium flux fluorescence; hits give low values. Q9NPC2;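 active means ratio B-score over 3 SD below the library mean, with starting fluorescence within 5 SD of its mean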;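 further: negative B-score means less thallium flux so channel inhibition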
PHOSPHO1 inh – inhibitors of human PHOSPHO1 phosphatase | Q8TCT1 | 290,000 tested, 1.1% active | AID 1565 | inhibition, % at 13.3 µM | recombinant PHOSPHO1, absorbance phosphatase assay; in the data active means inhibition above about 60%
KCNK9 inh conf – human KCNK9 inhibitor confirmation; shares compounds with KCNK9 block; HEK293 KCNK9 cells, FluxOR thallium flux fluorescence; inhibition, % at 10 µM; 4,900 tested, 43% active; AID 492992;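 active means thallium signal inhibited by more than 5 SD of the compound-free buffer control wells, on both duplicate plates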
Kir21 sel – mouse Kir2.1 off-target activity of KCNK9 modulators | shares compounds with KCNK9 block | Kir2.1 cells, FluxOR thallium flux fluorescence | inhibition, % at 10 µM | 4,900 tested, 4% active | AID 492993;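 active means thallium signal drop more than 5 SD beyond the mean of the no-compound control wells, seen in both duplicate plates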;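 further: signal is fluorescence rise after thallium addition divided by baseline fluorescence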
HEK293 Tl ctr – second counter-screen for KCNK9 modulators: effect in non-induced cells | shares compounds with KCNK9 block | non-induced KCNK9-HEK293, FluxOR thallium flux | inhibition, % at 10 µM | 4,900 tested, 40% active;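 active means thallium signal drop beyond 5 SD of the untreated control mean, on both duplicate plates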
Of the large screens only hits and unclear results are named; the others gave an inactive call (follow-up assays come after a bar, where shown). Hits are enriched below; roughly 4% of the tested compounds scored in any of these assays.

Oc1ccc(Cl)cc1C1=Nc2ccccc2N=C(c2ccco2)C1	none
O=C(/C=C/c1ccc(OC2CSC2)cc1)c1ccccc1	KCNK9 block -16 | KCNK9 inh conf 42% | Kir21 sel inactive | HEK293 Tl ctr 28%
COc1ccccc1CNC(=O)COC(=O)C1CCN(c2ccc(C(F)(F)F)cn2)CC1	none (no result: PHOSPHO1 inh)
N#Cc1nc(COc2ccccc2)oc1N1CCCCCC1	none
O=C(CCC(=O)c1ccc(Oc2ccccc2)cc1)Nc1cccc(Cl)c1Cl	none | KCNK9 inh conf inactive | Kir21 sel inactive | HEK293 Tl ctr 26%
Cc1csc(NC(=O)c2cc(-c3ccccc3)nc3ccccc23)n1	KCNK9 block -9.8 | KCNK9 inh conf 42% | Kir21 sel inactive | HEK293 Tl ctr 40%
Cc1ccc(C(=O)Nc2ccc(Cc3ccncc3)cc2)cc1[N+](=O)[O-]	none | KCNK9 inh conf inactive | Kir21 sel inactive | HEK293 Tl ctr inactive
CCOC(=O)C1CCCN(CC(O)COCc2ccc3c(c2)OCO3)C1 (configuration not stated)	none
COc1ccc(-c2cc(C(=O)Nc3sc4c(c3C#N)CCCC4)c3ccccc3n2)cc1	none (no result: hERG protect, KCNQ1 block, KCNQ1 act, KCNK9 block)
C=CCNc1nc2ccccc2nc1NS(=O)(=O)c1ccc(F)cc1	none
CCOCCCn1c(=S)[nH]c2ncccc2c1=O	none
Cc1nc(NN)c2c3c(sc2n1)COC(C)(C)C3	none
COc1ccc(C(=O)C2CCCN(C(=O)CCc3ccccn3)C2)c(C)c1 (configuration not stated)	none | KCNK9 inh conf inactive | Kir21 sel inactive | HEK293 Tl ctr inactive
COc1ccccc1OCCOCCOc1c(C)cc(C)cc1Br	none | KCNK9 inh conf inactive | Kir21 sel inactive | HEK293 Tl ctr inactive
Cc1ccc2c(c1)N(C(=O)CCC(=O)N1CCN(c3cccc(C)c3C)CC1)CCO2	none | KCNK9 inh conf inactive | Kir21 sel inactive | HEK293 Tl ctr inactive
CCOc1ccc(CN(C)C(=O)NNC(=O)c2ccc(C)cc2)cc1OC	none
CN(Cc1ccc2ccccc2c1)C(=O)c1ccc(C(F)(F)F)cc1	none | KCNK9 inh conf inactive | Kir21 sel inactive | HEK293 Tl ctr 38%
NC(=O)c1c(NC(=O)C2CCCO2)sc2c1CCCCC2 (configuration not stated)	none
C=CCSc1nc2sc3c(c2c(=O)n1CC)CCc1ccccc1-3	PHOSPHO1 inh 87 | KCNK9 inh conf inactive | Kir21 sel inactive | HEK293 Tl ctr inactive
Cc1cc(C)c(C(=O)C(C)OC(=O)c2ccc(Cl)nc2)cc1C (configuration not stated)	none | KCNK9 inh conf inactive | Kir21 sel inactive | HEK293 Tl ctr inactive
CCn1c(SCC(=O)Nc2ccc3c(c2)OCCO3)nnc1-c1ccco1	none
Fc1ccc(CNCC2CCCO2)cc1 (configuration not stated)	none
COc1ccc(-n2c(SCCC#N)nnc2-c2cc(Cl)ccc2OC)cc1Cl	KCNK9 block -11.3 (no result: PHOSPHO1 inh) | KCNK9 inh conf 29.0% | Kir21 sel inactive | HEK293 Tl ctr 41.0%
CCOC(=O)C1=CN(Cc2ccc(OC)cc2)C=C(C(=O)OCC)C1c1cccs1	KCNK9 block -18.6 | KCNK9 inh conf 72.5% | Kir21 sel inactive | HEK293 Tl ctr 41.0%

Source: PubChem (several laboratories)
